Measurements from different studies.
In brackets after ≈: the same amount, converted by molar mass.

Structure (SMILES)	organism	assay	test system	setting	endpoint	value
C#Cc1cccc(O)c1C=NNC(=O)c1ccc(Br)cc1	Aspergillus fumigatus	microbial growth	–	48 h, pH 6.5	MIC80	> 32 µg/mL
O=C(O)c1cn(C2CC2)c2cc(N3CCNCC3)c(F)cc2c1=O	Enterococcus faecalis	microbial growth	VRE	drug-resistant strain	MIC	< 1 µg/mL
COc1ccc(C=NNC(=S)N[N+](=O)[O-])cc1OC	Leishmania major	parasite growth, MTT	–	72 h, promastigote	IC50	1200 µM
C#Cc1ccc(C=NNC(=O)c2ccc(Br)c(Br)c2)c(O)c1	Aspergillus fumigatus	microbial growth	–	48 h, pH 6.5	MIC80	> 16 µg/mL
COC(=O)C1=C(C)NC(C)=C(C(=O)OC(C)(C)CN(C)CCC(c2ccccc2)c2ccccc2)C1c1cccc([N+](=O)[O-])c1 (stereo not drawn)	Aspergillus fumigatus	microbial growth, broth dilution	–	48 h	MIC	> 250 µM
C[C@@H](O)[C@H]1C(=O)N2C(C(=O)O)=C(SCCN=CN)C[C@H]12	Enterococcus faecalis	microbial growth	VRE	drug-resistant strain	MIC	< 1 µg/mL
C=C(CN(C(=O)c1c(C(F)F)nn(C)c1F)C1CC1)c1ccc(Cl)cc1Cl	Ustilaginoidea virens	microbial growth	–	12 h	EC50	0.0232 µg/mL (≈ 0.0555 µM)
C#Cc1ccc(C=NNC(=O)c2cc(Br)cc(Br)c2O)c(O)c1	Aspergillus fumigatus	microbial growth	–	48 h, pH 6.5	MIC80	> 16 µg/mL
O=[N+]([O-])NC(=S)NN=Cc1ccc(Br)cc1	Leishmania major	parasite growth	J774.A1	72 h, intracellular, amastigote	IC50	424 µM
